Only some compounds are listed: those with a hit (about 1.4% of all), similar ones and a draw of the others.
PKA-R2B activ: activators of human PKA-R2B complex. activation, % at 11.4 µM. PKA-R2B holoenzyme dissociation, Cy5-IP20 fluorescence polarization; R2B truncated from residue 108, S112A mutant; 0% DMSO only, 100% 113 µM cGMP. P22694+P31323. AID 504700. actives 0.079% (n = 340,000);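 active = activation above a cutoff set at the mean over all compounds plus 3 SD, cut at about 18% in these data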;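 also: higher means more holoenzyme dissociation and a rise in polarization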
SR-BI DiI-HDL act: activators of SR-BI mediated HDL lipid uptake | activation, % at 12.5 µM | actives 0.096% (n = 320,000) | AID 504775 | CHO ldlA[mSR-BI] cells, DiI-HDL uptake fluorescence, 3 h; 100 = double the neutral-control signal;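 active = mean replicate activation of at least 60% and every replicate at or above 60%; inconclusive = mean or all-replicate condition met, but not both; inactive = mean below 60% and not all replicates reaching 60%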;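 also: 0% = median plate neutral-control signal and 100% = twice that signal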
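Assay system: LDL receptor-deficient CHO ldlA cells overexpressing murine SR-BI / Medium: BSA-supplemented, HEPES-buffered Ham's F12, pH 7.4 / Probe or stimulus: DiI-labelled HDL at 10 µg/mL final / Timing: compound with DiI-HDL co-incubation, 3 h at 37 °C / Technique: bottom-read cell fluorescence after medium removal, ex 550/em 595 nm / Measure: HDL uptake via cellular fluorescence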
PKA-R1A activ: activates the PKA-R1A holoenzyme complex. activation, % at 11.4 µM. actives 0.083% (n = 340,000). PKA-R1A dissociation, Cy5-IP20 fluorescence polarization; scaled: DMSO 0%, 113 µM cGMP 100%;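 active = percent activation above the mean of all tested compounds plus 3 SD, cut at about 19% in these data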;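 also: higher means more PKAc released from R1A so a rise in polarization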
Vif imaging: inhibitors of HIV Vif | AID 602346 | HEK293T cells, Vif self-association by quenched fluorescence, imaging, 24 h | actives 0.35% (n = 340,000) | inhibition, % at 7.49 µM; in the data active = inhibition above about 50%, passing the limit was not always enough; inconclusive = no clear call, values can overlap the other calls; inactive = below about 31%
SR-BI DiI inh: blocks mouse SR-BI lipid uptake from DiI-HDL; ldlA[mSR-BI] CHO cells, DiI-HDL uptake fluorescence, 3 h; inhibition, % at 12.5 µM; actives 0.96% (n = 320,000); AID 488896;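 active = mean replicate inhibition of at least 70% and a set share of replicates each scoring 70 or more; inconclusive = meets just one of the two criteria; inactive = fails both criteria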;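 also: 0% = median of neutral control wells and 100% = median of positive control wells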
Target sequence (Q61009 whole entry, looked up): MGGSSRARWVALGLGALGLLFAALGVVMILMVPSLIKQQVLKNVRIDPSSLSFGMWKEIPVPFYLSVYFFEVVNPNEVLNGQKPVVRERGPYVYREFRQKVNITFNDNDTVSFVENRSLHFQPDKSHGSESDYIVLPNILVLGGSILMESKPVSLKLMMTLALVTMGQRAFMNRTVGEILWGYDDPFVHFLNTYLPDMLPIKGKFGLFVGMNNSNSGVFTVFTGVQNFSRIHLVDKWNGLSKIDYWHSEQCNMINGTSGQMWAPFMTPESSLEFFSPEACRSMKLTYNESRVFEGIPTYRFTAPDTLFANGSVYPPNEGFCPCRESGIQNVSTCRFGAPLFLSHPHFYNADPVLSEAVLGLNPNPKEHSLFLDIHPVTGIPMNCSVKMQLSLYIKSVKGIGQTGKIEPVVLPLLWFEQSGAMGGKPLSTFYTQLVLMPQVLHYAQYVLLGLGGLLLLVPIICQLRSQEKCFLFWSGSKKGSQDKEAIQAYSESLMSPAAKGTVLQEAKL
* marks the source's active call; other numbers are inactive results.

How did O=C(Nc1ccc(-c2csc(Nc3cccc(C(F)(F)F)c3)n2)cc1)c1cc([N+](=O)[O-])cc(C(F)(F)F)c1 do in these assays?
PKA-R2B activ: 3.1; SR-BI DiI-HDL act: -91.9; PKA-R1A activ: 3.0; Vif imaging: 0.8; SR-BI DiI inh: 91.9*

Results for COc1ccc(-c2cc(C(F)(F)F)n3nc(C(=O)Nc4c(C)n(C)n(-c5ccccc5)c4=O)c(Cl)c3n2)cc1 ?
PKA-R2B activ: -7.4; SR-BI DiI-HDL act: -79.5; PKA-R1A activ: -9.0; Vif imaging: 5.7; SR-BI DiI inh: 79.5*

What do the screens show for `Nn1c(SCc2cccc(C(F)(F)F)c2)nnc1-c1ccco1`?
PKA-R2B activ: -9.1; SR-BI DiI-HDL act: -5.5; PKA-R1A activ: 1.4; Vif imaging: -1.3; SR-BI DiI inh: 5.5

How did COc1ccccc1CCNC(=O)c1cc(-c2ccccn2)nc2ccccc12 do in these assays?
PKA-R2B activ: 11.7; SR-BI DiI-HDL act: -15.7; PKA-R1A activ: -4.5; Vif imaging: -17.7; SR-BI DiI inh: 15.7

How did CCn1c(C)c(C)c2cc(C(=O)NCCCN3CCCCCC3)ccc21 do in these assays?
PKA-R2B activ: 11.1; SR-BI DiI-HDL act: -56.9; PKA-R1A activ: -9.6; Vif imaging: 6.7; SR-BI DiI inh: 56.9

What do the screens show for `Cc1cc(N/N=C/c2ccc(N(C)C)cc2)nc(NCc2ccccc2)n1`?
SR-BI DiI-HDL act: -80.5; Vif imaging: 14.4; SR-BI DiI inh: 80.5*

What do the screens show for `CCOC(=O)C1CCCN(C(=O)c2cc(-c3ccc(F)cc3)nc3ccccc23)C1` (centres undefined)?
PKA-R2B activ: -8.1; SR-BI DiI-HDL act: -70.4; PKA-R1A activ: -8.6; Vif imaging: -3.6; SR-BI DiI inh: 70.4*

How did COc1ccc(-c2oc3ccccc3c2C#CC(C)(C)O)cc1 do in these assays?
PKA-R2B activ: -6.6; SR-BI DiI-HDL act: -79.4; PKA-R1A activ: -7.2; Vif imaging: 0.6; SR-BI DiI inh: 79.4*

How did CSCC[C@H](CO)NC(=O)[C@H]1O[C@@H](n2cnc3c(N)ncnc32)[C@H](O)[C@@H]1O do in these assays?
Vif imaging: -0.1

Results for CCCCNc1c(-c2cccc(-c3ccc(OC)cc3)c2)nc2cc(C)ccn12 ?
PKA-R2B activ: -3.9; SR-BI DiI-HDL act: -73.3; PKA-R1A activ: -3.1; Vif imaging: -11.8; SR-BI DiI inh: 73.3*

What do the screens show for `CCc1noc(C)c1C(=O)Nc1nc(-c2ccc(Cl)cc2Cl)c(C)s1`?
PKA-R2B activ: 0.5; SR-BI DiI-HDL act: -75.0; PKA-R1A activ: 14.0; SR-BI DiI inh: 75.0*

Results for Cn1cc(CN2CCc3c([nH]c4ccccc34)C2C2CCCCC2)cn1 (centres undefined) ?
PKA-R2B activ: 0.9; SR-BI DiI-HDL act: 20.0; PKA-R1A activ: -6.2; Vif imaging: -4.8; SR-BI DiI inh: -20.0

What do the screens show for `COc1ccc(N2CC(O)=C(c3nc(-c4ccccc4)cs3)C2=N)cc1`?
PKA-R2B activ: 3.9; PKA-R1A activ: -7.1; Vif imaging: -0.4

What do the screens show for `O=C(Nc1ccccc1C(=O)N1CCCCCC1)c1ccccc1`?
PKA-R2B activ: 2.9; SR-BI DiI-HDL act: -18.4; PKA-R1A activ: 8.4; Vif imaging: 70.8*; SR-BI DiI inh: 18.4

What do the screens show for `Cc1c(Br)c([N+](=O)[O-])nn1CC(=O)NCc1cccnc1`?
PKA-R2B activ: 6.3; SR-BI DiI-HDL act: inconclusive; PKA-R1A activ: 1.3; Vif imaging: 10.3; SR-BI DiI inh: -68.8

How did CN1C(=O)C(C)(C)c2cc(S(=O)(=O)N3CCN(c4ccccc4)CC3)ccc21 do in these assays?
PKA-R2B activ: 0.3; SR-BI DiI-HDL act: -4.0; PKA-R1A activ: -6.4; Vif imaging: 0.8; SR-BI DiI inh: 4.0

How did Clc1nc(NCCc2ccccc2)c2cn[nH]c2n1 do in these assays?
PKA-R2B activ: -6.0; SR-BI DiI-HDL act: 11.0; PKA-R1A activ: -12.2; Vif imaging: -13.0; SR-BI DiI inh: -10.9

How did CC(C)Cc1ccc(-c2ccc3nccn3c2)cc1 do in these assays?
Vif imaging: -11.3

Results for CCNc1ccc(C(=O)OCC)cc1NC(=O)c1cccc(N(C)C)c1 ?
PKA-R2B activ: -11.0; SR-BI DiI-HDL act: -85.5; PKA-R1A activ: -1.8; Vif imaging: 4.4; SR-BI DiI inh: 85.6*

Source: PubChem BioAssay (several laboratories)
